A1 apoptosis 2 = A1 inhibition read as caspase activation; MEF A1-2A-BIM cells, caspase-Glo luminescence, 3 h; percent of clofoctol response, DMSO zero; caspase activation, % (test concentration not listed); 24,000 tested, under 10 active; in the data active = caspase activation above about 5.9%
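Test system – A1-2A-BIM-expressing MEF cells · Input – 2500 cells/well · Medium – RPMI-1640 growth medium with 10% FBS · Compound dosing – 50 nL pinned compound · Timing – 3 h compound exposure at 37 °C · Technique – Caspase-Glo luminescence (DEVD substrate) · Evaluation – Caspase-3/7 activity from luminescence increase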
T cruzi HTS = blocks T. cruzi growth inside host cells | activity score (inhibition), % at 5.01 µM | intracellular Trypanosoma cruzi in host cells, plate reader | 22,000 compounds, 4.9% hits; in the data active = activity score above about 55%;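 also: parasites and compound incubated about four days before reading; 0% = median of neutral control wells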
INS-1E rescue = preserves ATP levels in cytokine-treated INS-1E cells; INS-1E cytokine-induced death, ATP luminescence, 48 h; normalised: neutral wells 0, positive control 100; protection from cytokine-induced ATP loss, % at 10 µM; 20,000 compounds, 0.1% hits;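 active = mean replicate protection from cytokine-induced ATP loss at least 50% and at least 75% of replicates each reaching 50%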
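assay system = INS-1E rat insulinoma cells | amount = 8000 cells per well | medium = phenol-red-free RPMI with 5% fetal bovine serum | doses = one compound concentration, pin transfer | timing = 48 h cytokine plus compound treatment, 10 min reagent incubation | also added = IL-1β, TNF-α and IFN-γ cytokine mix | signal = CellTiter-Glo luminescence measuring cellular ATP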
* marks the source's active call; other numbers are inactive results; . = no result given. The sample as a whole holds a higher share of hits than the screen did.

SMILES | A1 apoptosis 2 | T cruzi HTS | INS-1E rescue
C[C@H](CO)N1C[C@H](C)[C@H](CN(C)S(=O)(=O)c2ccccc2)Oc2ncc(-c3ccccc3)cc2C1=O | 2 | 16 | .
O=C(CCCCCCC(=O)Nc1ccccc1O)N/N=C/c1cccs1 | 0 | -5 | 8
C[C@H]1CN([C@@H](C)CO)C(=O)Cc2cc(NC(=O)Nc3ccc(F)cc3)ccc2O[C@H]1CN(C)Cc1ccc(-c2ccccc2)cc1 | 1 | 22 | -44
O=C(CCCCCCC(=O)Nc1ccccc1O)N/N=C/c1ccc(-c2cccc(Cl)c2)o1 | -1 | . | .
Cc1noc(C)c1S(=O)(=O)Nc1ccc2c(c1)CC(=O)N([C@H](C)CO)C[C@H](C)[C@@H](CN(C)Cc1ccc(C(=O)Nc3ccccc3N)cc1)O2 | -1 | . | .
COc1ccc(NC(=O)Nc2ccc3c(c2)C(=O)N([C@@H](C)CO)C[C@@H](C)[C@@H](CN(C)Cc2ccc(C(F)(F)F)cc2)OCCCC[C@H](C)O3)cc1 | -1 | . | .
O=C(CCCCC(=O)N/N=C/c1ccco1)NO | 0 | -2 | 14
C[C@@H]1CN([C@@H](C)CO)C(=O)Cc2cc(NC(=O)Cc3ccccc3)ccc2O[C@@H]1CN(C)Cc1ccc(C(=O)Nc2ccccc2N)cc1 | 0 | 77* | -14
O=c1[nH]c(=O)c2cc(Br)ccc2[nH]1 | 2 | . | .
C[C@@H]1CN([C@@H](C)CO)C(=O)Cc2cc(NC(=O)CCC(F)(F)F)ccc2O[C@@H]1CN(C)Cc1ccc(C(=O)Nc2ccccc2N)cc1 | . | 68* | -7
C[C@@H]1CCCCO[C@@H](CN(C)Cc2ccc(C(=O)Nc3ccccc3N)cc2)[C@@H](C)CN([C@H](C)CO)C(=O)c2cc(NC(=O)Nc3ccc(C(F)(F)F)cc3)ccc2O1 | 1 | 81* | -45
Cc1noc(C)c1S(=O)(=O)Nc1ccc2c(c1)C(=O)N([C@H](C)CO)C[C@H](C)[C@H](CN(C)C(=O)Nc1ccc(C(F)(F)F)cc1)O2 | . | 73* | .
Cc1ccc(S(=O)(=O)Nc2ccc3c(c2)CC(=O)N([C@@H](C)CO)C[C@@H](C)[C@@H](CN(C)Cc2ccc(C(=O)Nc4ccccc4N)cc2)O3)cc1 | -1 | 63* | 0
[N-]=[N+]=Nc1cccc(C(=O)NCCc2c[nH]c3ccccc23)c1 | 1 | . | .
C[C@@H]1CN([C@H](C)CO)C(=O)c2cccc(NC(=O)Nc3ccc(C(F)(F)F)cc3)c2O[C@@H]1CN(C)Cc1ccc(Oc2ccccc2)cc1 | . | 79* | -54
COc1ccc(S(=O)(=O)N(C)C[C@H]2Oc3ccc(NC(=O)Nc4ccc(C(F)(F)F)cc4)cc3CC(=O)N([C@H](C)CO)C[C@@H]2C)cc1 | 2 | . | .
C[C@@H]1CN([C@H](C)CO)C(=O)Cc2cc(NC(=O)Nc3ccc(C(F)(F)F)cc3)ccc2O[C@H]1CN(C)Cc1ccc(Cl)c(Cl)c1 | . | 11 | 4
O=C(CCCCCCC(=O)Nc1ccccc1O)N/N=C/C=C/c1ccccc1 | 1 | -20 | 6
C[C@@H]1CN([C@@H](C)CO)C(=O)c2cccc(NC(=O)Nc3ccc(C(F)(F)F)cc3)c2O[C@@H]1CN(C)Cc1ccc(Oc2ccccc2)cc1 | . | 87* | -92
C[C@@H]1CN([C@H](C)CO)C(=O)Cc2cc(NC(=O)c3ccncc3)ccc2O[C@H]1CN(C)Cc1ccc(C(F)(F)F)cc1 | 0 | 19 | 5
O=C(CCCCCC(=O)N/N=C/c1ccc(Br)cc1)NO | 0 | . | .
C[C@@H]1CN([C@H](C)CO)C(=O)c2cc(NC(=O)NC3CCCCC3)ccc2O[C@@H]1CN(C)Cc1ccc2c(c1)OCO2 | 0 | -16 | 1
C[C@H](CO)N1C[C@H](C)[C@@H](CN(C)Cc2ccc(-c3ccccc3)cc2)Oc2ccc(NS(=O)(=O)c3ccccc3)cc2C1=O | 0 | 41* | .
CC1=C(C/C=N/NC(=O)CCCCCC(=O)O)C(C)(C)CCC1 | . | -11 | -10
C[C@H]1CN([C@@H](C)CO)C(=O)c2cccc(NC(=O)Nc3ccc(F)cc3)c2O[C@@H]1CN(C)Cc1ccc(C(=O)Nc2ccccc2N)cc1 | 0 | 67* | 4
C[C@H](CO)N1C[C@H](C)[C@@H](CN(C)Cc2ccc(Cl)c(Cl)c2)Oc2c(NC(=O)c3nc4ccccc4s3)cccc2C1=O | 0 | 69* | -28
Cc1ccc(S(=O)(=O)N[C@@H](Cc2ccccc2)C(=O)NCCCN=[N+]=[N-])cc1 | -2 | . | .

Assay outcomes (PubChem)
